The results in this text go back to ChEMBL document CHEMBL2202960, “Discovery of the investigational drug TAK-441, a pyrrolo[3,2-c]pyridine derivative, as a highly potent and orally active hedgehog signaling inhibitor: modification of the core skeleton for improved solubility” (Bioorg Med Chem, 2012).

The nature of data set [1]: AUC (0 to 24 hrs) in nu/nu BALB/c mouse at 100 mg/kg, po. It is filed as ADME, organism-based. Also noted: time < 24 hr, dose 100 mg/kg, route oral. Conditions: plasma.
Data set [2] deals with Mus musculus. The data set can be described thus: Gli1 mRNA expression level in human PAN-04 cells xenografted mouse tumor at 25 mg/kg, po after 24 hrs of first dose relative to control. Conditions: PAN-04, po.
Data set [3] in a line: Cmax in nu/nu BALB/c mouse at 100 mg/kg, po. It counts as ADME, organism-based. More on the design: dose 100 mg/kg, route oral. Conditions: in vivo.
Data set [4] can be described thus: Solubility of the compound in lapanese pharmacopoeia second fluid at pH 6.8. It counts as physicochemical. The settings on record: Japanese Pharmacopoeia second fluid. The method in brief:
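Solubility was measured in Japanese Pharmacopoeia second fluid, pH 6.8. After incubation, precipitate was removed by filter-plate filtration and dissolved compound in the filtrate was quantified by HPLC.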

The target of another data set is Sonic hedgehog protein (Mus musculus, UniProt Q62226). The data set can be described thus: Inhibition of recombinant mouse Shh-N expressed in mouse NIH3T3/Gli-luc cells assessed as inhibition of Gli1 expression after 48 hrs by luciferase reporter gene assay. It counts as cell-based. The method in brief:
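NIH3T3/Gli-luc cells were kept in DMEM with 10% FBS and 500 µg/mL G418, then seeded overnight on collagen-coated plates at 7.5×10³ cells/well (37 °C, 5% CO2). Final well conditions were 5.8% FBS, 1 µg/mL Shh-N and 0.03–1000 nM compound (n = 4 wells), incubated 48 h. Controls used 0.1% DMSO ± Shh-N. Read-out was Bright-Glo luciferase, and IC50 is the mean of four measurements.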

A short description of data set [5]: AUC (0 to 24 hrs) in rat at 10 mg/kg, po. Also noted: time < 24 hr, dose 10 mg/kg, route oral. It is filed as ADME, organism-based. Conditions: plasma. The method in brief: (§1)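 Rats were given 1 mg/kg iv or 10 mg/kg po and were non-fasted. Plasma was sampled over 0–24 h, deproteinized with methanol plus an internal standard, centrifuged, diluted in 0.01 mol/L ammonium formate/(MeCN/formic acid 100:0.2) (7:3), and centrifuged again. AUC_0–24h is reported as mean ± SD of three animals.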

Data set [6] is described as follows: AUC (0 to 24 hrs) in dog at 10 mg/kg, po. It counts as ADME, organism-based, Canis lupus familiaris. Also noted: time < 24 hr, dose 10 mg/kg, route oral. Conditions: plasma. The method in brief:
(§2)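 Fed dogs were dosed at 1 mg/kg iv and 10 mg/kg po. Plasma was collected over 0–24 h, deproteinized with methanol containing an internal standard, centrifuged, and diluted with 0.01 mol/L ammonium formate/(MeCN/formic acid 100:0.2) (7:3) for compound quantitation. AUC_0–24h is reported as mean ± SD of four animals.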

A short description of data set [7]: Oral bioavailability in rat at 10 mg/kg. It counts as ADME, organism-based. Conditions: in vivo. In a few lines:
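Rats (n = 3, listed as non-fasted) given 1 mg/kg iv and 10 mg/kg po. Plasma was deproteinized with methanol containing internal standard, centrifuged, and diluted in 0.01 mol/L ammonium formate/[MeCN/formic acid 100:0.2] (7:3). F was calculated from mean AUC_0–24h values after oral and intravenous dosing.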

Data set [8] deals with Mus musculus. The data set can be described thus: Antitumor activity in Ptc1+/- p53-/- medulloblastoma allograft model of mouse assessed as tumor growth inhibition at 25 mg/kg, po qd for 14 days relative to control. It counts as functional. In a few lines:
(§3)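 Medulloblastoma tumours were serially passaged subcutaneously in nude mice (CAnN.Cg-Foxn1nu). Treatment started at 150–250 mm³ tumour volume: oral dosing as a 0.5% methylcellulose suspension for 14 days, once daily per the figure legend. Tumours were measured by caliper, with V = (a×b²)/2. T/C% = mean treated (Vend−Vstart) / control (Vend−Vstart) × 100, with n = 5 and a 1-tailed Shirley-Williams test against vehicle.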

Data set [9] can be described thus: AUC (0 to 24 hrs) in dog at 1 mg/kg, iv. It is filed as ADME, organism-based, Canis lupus familiaris. The settings on record: plasma. Also noted: time < 24 hr, dose 1 mg/kg, route intravenous. In a few lines:
as §2

Data set [10] can be described thus: Oral bioavailability in dog at 10 mg/kg. It is filed as ADME, organism-based, Canis lupus familiaris. Conditions: in vivo. In a few lines: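 Fed dogs (n = 4) given 1 mg/kg iv and 10 mg/kg po. Plasma was deproteinized with methanol containing internal standard, centrifuged, and diluted in 0.01 mol/L ammonium formate/[MeCN/formic acid 100:0.2] (7:3). F was calculated per animal from AUC_0–24h after oral versus intravenous dosing in the same dog.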

Data set [11] in a line: Volume of distribution at steady state in dog at 1 mg/kg, iv and 10 mg/kg, po. It counts as ADME, organism-based, Canis lupus familiaris. The settings on record: in vivo, read-out: Vdss. In a few lines: (§4)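 Single doses were given to rats and dogs: 1 mg/kg iv and 10 mg/kg po. Plasma was deproteinized with methanol containing internal standard, then diluted with 0.01 mol/L ammonium formate/(MeCN/formic acid) 7:3. Rat values are the mean ± SD of three non-fasted animals. Dog values come from four fed animals, with F calculated per animal from AUC0–24h.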

Data set [12] concerns Mus musculus. The data set can be described thus: Antitumor activity in Ptc1+/- p53-/- medulloblastoma allograft model of mouse assessed as tumor growth inhibition at 1 mg/kg, po qd for 14 days relative to control. It counts as functional. In a few lines:
as §3

Data set [13] in a line: Clearance in dog at 1 mg/kg, iv and 10 mg/kg, po. It counts as ADME, organism-based, Canis lupus familiaris. Conditions: in vivo. In a few lines:
as §4

The nature of data set [14]: Volume of distribution at steady state in rat at 1 mg/kg, iv and 10 mg/kg, po. It counts as ADME, organism-based. Conditions: in vivo, read-out: Vdss. The method in brief:
as §4

The nature of data set [15]: AUC (0 to 24 hrs) in rat at 1 mg/kg, iv. It counts as ADME, organism-based. Also noted: time < 24 hr, dose 1 mg/kg, route intravenous. The settings on record: plasma. The method in brief: as §1
Data set [16] is described as follows: Clearance in rat at 1 mg/kg, iv and 10 mg/kg, po. It counts as ADME, organism-based. The settings on record: in vivo. The method in brief:
as §4

Structures are written as SMILES. Values after ≈ are worked out from the molar mass of the structure shown.

Sonic hedgehog protein, sequence (Q62226 25-198 limits assumed): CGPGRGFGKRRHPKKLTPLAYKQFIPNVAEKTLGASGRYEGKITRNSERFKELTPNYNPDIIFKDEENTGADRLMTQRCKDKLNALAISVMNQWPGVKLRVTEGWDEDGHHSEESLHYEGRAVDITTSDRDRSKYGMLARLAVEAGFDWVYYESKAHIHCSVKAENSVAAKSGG

In turn, `COc1c(C(=O)NC2CCN(C(=O)CO)CC2)n(C)c2c1c(=O)n(CC(=O)c1ccccc1)c1ccccc21` came in with an AUC(0-t) at 24 h in [1] of 32300 ng·h/mL. The molecule further yielded a level, % of control at 25 mg/kg with Mus musculus [2] of 5%. Also, the concentration in data set [3] peaked (Cmax) at 3630 ng/mL. Besides, the concentration in solution in [4] (solubility) was 8.4 µg/mL (≈ 15.8 µM).

For `COc1c(C(=O)NC2CCN(C(=O)CO)CC2)n(C)c2cc(C)n(CC(=O)c3ccccc3)c(=O)c12`, on Sonic hedgehog protein, the IC50 was found to be 14 nM. Further, the concentration in solution in data set [4] (solubility) was 77 µg/mL (≈ 156 µM).

In the case of `CCc1cc2c(c(OC)c(C(=O)NC3CCN(C(=O)CO)CC3)n2C)c(=O)n1CC(=O)c1ccccc1`, the IC50 at Sonic hedgehog protein turned out to be 5.7 nM. The molecule further displayed a solubility in [4] of 63 µg/mL (≈ 124 µM).

As to `CCc1c(C(=O)NC2CCN(C(=O)CO)CC2)n(C)c2cc(CC)n(CC(=O)c3ccccc3)c(=O)c12`, the half-maximal inhibitory concentration (IC50) at Sonic hedgehog protein was 95 nM.

As for `CCOc1c(C(=O)NC2CCN(C(=O)CO)CC2)n(C)c2cc(CC)n(CC(=O)c3ccccc3)c(=O)c12`, the IC50 on Sonic hedgehog protein was 6.9 nM. Besides, in data set [4], the concentration in solution (solubility) was 58 µg/mL (≈ 111 µM).

Turning to `CCc1cc2c(c(OCCF)c(C(=O)NC3CCN(C(=O)CO)CC3)n2C)c(=O)n1CC(=O)c1ccccc1`, on Sonic hedgehog protein, the IC50 turned out to be 4.9 nM. Also, in [4], the solubility stood at 69 µg/mL (≈ 128 µM).

Turning to `CCc1cc2c(c(OCC(F)F)c(C(=O)NC3CCN(C(=O)CO)CC3)n2C)c(=O)n1CC(=O)c1ccccc1`, the IC50 on Sonic hedgehog protein amounted to 4.4 nM. The same molecule yielded a solubility in data set [4] of 84 µg/mL (≈ 150 µM).

On to `COc1c(C(=O)NC2CCN(C(=O)CO)CC2)n(C)c2c3c(n(CC(=O)c4ccccc4)c(=O)c12)CCCC3`, for which the IC50 at Sonic hedgehog protein stood at 96 nM. The concentration in solution in data set [4] (solubility) was 80 µg/mL (≈ 150 µM).

With `CCc1cc2c(c(OCC(F)(F)F)c(C(=O)NC3CCN(C(=O)CO)CC3)n2C)c(=O)n1CC(=O)c1ccccc1` [TAK-441], the AUC(0-t) at 24 h in data set [5] stood at 8030 ng·h/mL; in data set [1], 206000 ng·h/mL; in data set [6], 45400 ng·h/mL; in data set [9], 5100 ng·h/mL; in [15] it was 2530 ng·h/mL. Moreover, the IC50 on Sonic hedgehog protein came out at 4.4 nM. Further, the Cmax in data set [3] was 21500 ng/mL. In addition, the bioavailability is 31.7% in [7] and 90.3% in data set [10]. Besides, the T/C was found to be 3% with Mus musculus [8] and 46% in the data set on Mus musculus [12]. The same molecule came in with a solubility in [4] of 81 µg/mL (≈ 140 µM). The Vd in data set [11] was 2.18 L/kg; in data set [14], 0.682 L/kg. In addition, the clearance was 2.69 mL/min/kg in [13] and 6.63 mL/min/kg in [16].
